According to paper PMC2963662 (Neuropharmacology, 2010):

Legend:
Test in all cases: two-electrode voltage clamp, Xenopus oocytes
Assay type in all cases: cell-based
[1] = target: α5β3γ2 GABAA receptor (rat, oocytes) (Rattus norvegicus, UniProt P18508+P19969); details: read-out: α5
Procedure, shortened: (§1)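 Oocytes from Xenopus laevis were injected with mRNA made from rat GABAA subunit cDNAs. Two-electrode voltage clamp was done at room temperature, holding at −60 mV, with electrodes filled with […]. Cells were perfused at 6 ml/min with Ringer (90 mM NaCl, 5 mM HEPES pH 7.4, 1 mM MgCl2, KCl, CaCl2). Drug in 0.1% DMSO final was pre-applied for 30 sec, then co-applied with GABA until peak, with washes of up to 15 min.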

[2] = target: α2β3γ2 GABAA receptor (rat, oocytes) (Rattus norvegicus, UniProt P18508+P23576); details: read-out: α2
Sequence of α2β3γ2 GABAA receptor (rat, oocytes) (P23576 29-451): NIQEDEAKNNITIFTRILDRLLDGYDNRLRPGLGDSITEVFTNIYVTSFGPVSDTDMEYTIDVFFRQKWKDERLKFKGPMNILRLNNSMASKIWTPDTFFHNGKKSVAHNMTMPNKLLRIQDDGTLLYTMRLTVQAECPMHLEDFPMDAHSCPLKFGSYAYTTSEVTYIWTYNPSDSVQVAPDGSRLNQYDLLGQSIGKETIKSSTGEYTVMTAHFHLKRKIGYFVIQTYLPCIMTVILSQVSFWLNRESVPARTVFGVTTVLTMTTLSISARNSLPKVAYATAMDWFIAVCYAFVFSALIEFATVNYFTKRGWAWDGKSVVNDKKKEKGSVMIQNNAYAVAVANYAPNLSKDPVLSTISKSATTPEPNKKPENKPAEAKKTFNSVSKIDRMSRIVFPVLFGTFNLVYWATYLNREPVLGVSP
Sequence of α2β3γ2 GABAA receptor (rat, oocytes) (P18508 39-466): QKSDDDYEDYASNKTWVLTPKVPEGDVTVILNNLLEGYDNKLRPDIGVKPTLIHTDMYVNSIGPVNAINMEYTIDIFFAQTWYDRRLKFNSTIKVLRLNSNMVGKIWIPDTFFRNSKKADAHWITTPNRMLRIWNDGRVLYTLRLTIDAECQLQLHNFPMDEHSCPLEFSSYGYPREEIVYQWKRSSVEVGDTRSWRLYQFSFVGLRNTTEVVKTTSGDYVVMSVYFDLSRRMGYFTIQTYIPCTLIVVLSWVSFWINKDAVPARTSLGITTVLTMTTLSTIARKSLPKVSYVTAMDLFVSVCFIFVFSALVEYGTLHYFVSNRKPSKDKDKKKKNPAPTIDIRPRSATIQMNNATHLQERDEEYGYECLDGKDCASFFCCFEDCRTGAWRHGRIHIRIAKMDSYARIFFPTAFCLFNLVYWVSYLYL
Sequence of α2β3γ2 GABAA receptor (rat, oocytes) (P63079 26-473 partner): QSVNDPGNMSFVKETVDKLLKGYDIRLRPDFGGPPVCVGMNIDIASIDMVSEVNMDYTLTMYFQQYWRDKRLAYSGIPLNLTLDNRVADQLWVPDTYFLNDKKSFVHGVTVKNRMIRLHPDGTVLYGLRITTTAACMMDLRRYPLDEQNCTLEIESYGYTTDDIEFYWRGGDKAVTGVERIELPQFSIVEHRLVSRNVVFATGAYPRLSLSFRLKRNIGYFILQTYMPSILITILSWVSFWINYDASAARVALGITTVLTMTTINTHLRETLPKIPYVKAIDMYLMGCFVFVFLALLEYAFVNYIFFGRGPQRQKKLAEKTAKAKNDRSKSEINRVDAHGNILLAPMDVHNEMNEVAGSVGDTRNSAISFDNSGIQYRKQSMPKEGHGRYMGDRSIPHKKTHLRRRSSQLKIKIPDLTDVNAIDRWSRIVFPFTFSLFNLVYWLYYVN
Procedure, shortened: as §1

[3] = target: α1β3γ2 GABAA receptor (rat, oocytes) (Rattus norvegicus, UniProt P18508+P62813); details: read-out: α1
Sequence of α1β3γ2 GABAA receptor (rat, oocytes) (P62813 28-455): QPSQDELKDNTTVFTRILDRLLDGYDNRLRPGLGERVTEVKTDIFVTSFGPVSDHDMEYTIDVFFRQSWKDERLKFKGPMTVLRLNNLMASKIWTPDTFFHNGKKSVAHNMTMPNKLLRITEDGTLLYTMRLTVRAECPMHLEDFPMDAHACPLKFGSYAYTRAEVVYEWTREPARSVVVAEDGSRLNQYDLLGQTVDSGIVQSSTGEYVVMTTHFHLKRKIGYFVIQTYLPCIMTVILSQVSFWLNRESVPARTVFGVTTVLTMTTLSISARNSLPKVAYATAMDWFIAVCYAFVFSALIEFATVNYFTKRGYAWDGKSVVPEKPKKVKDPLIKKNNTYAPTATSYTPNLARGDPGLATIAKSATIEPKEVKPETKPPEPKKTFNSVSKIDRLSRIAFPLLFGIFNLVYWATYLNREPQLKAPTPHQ
Sequence of α1β3γ2 GABAA receptor (rat, oocytes) (P18508 39-466): as the sequence (P18508 39-466) above
Sequence of α1β3γ2 GABAA receptor (rat, oocytes) (P63079 26-473 partner): as the sequence (P63079 26-473 partner) above
Procedure, shortened: as §1

[4] = target: α3β3γ2 GABAA receptor (rat, oocytes) (Rattus norvegicus, UniProt P18508+P20236); details: read-out: α3
Sequence of α3β3γ2 GABAA receptor (rat, oocytes) (P20236 29-493): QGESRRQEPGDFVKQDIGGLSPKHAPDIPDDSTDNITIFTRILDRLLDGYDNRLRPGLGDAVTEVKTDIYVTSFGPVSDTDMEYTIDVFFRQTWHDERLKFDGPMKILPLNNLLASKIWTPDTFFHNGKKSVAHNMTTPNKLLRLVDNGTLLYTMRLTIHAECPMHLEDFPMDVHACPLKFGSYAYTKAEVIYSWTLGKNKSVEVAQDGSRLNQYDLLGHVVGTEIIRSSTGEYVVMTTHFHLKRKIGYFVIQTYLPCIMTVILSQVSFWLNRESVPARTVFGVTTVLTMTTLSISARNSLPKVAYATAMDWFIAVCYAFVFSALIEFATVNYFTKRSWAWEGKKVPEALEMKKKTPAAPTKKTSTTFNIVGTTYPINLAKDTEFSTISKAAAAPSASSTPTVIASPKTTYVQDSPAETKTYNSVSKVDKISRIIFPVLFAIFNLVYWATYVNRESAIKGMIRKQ
Sequence of α3β3γ2 GABAA receptor (rat, oocytes) (P18508 39-466): as the sequence (P18508 39-466) above
Sequence of α3β3γ2 GABAA receptor (rat, oocytes) (P63079 26-473 partner): as the sequence (P63079 26-473 partner) above
Procedure, shortened: as §1

Sequence of α5β3γ2 GABAA receptor (rat, oocytes) (P19969 26-464): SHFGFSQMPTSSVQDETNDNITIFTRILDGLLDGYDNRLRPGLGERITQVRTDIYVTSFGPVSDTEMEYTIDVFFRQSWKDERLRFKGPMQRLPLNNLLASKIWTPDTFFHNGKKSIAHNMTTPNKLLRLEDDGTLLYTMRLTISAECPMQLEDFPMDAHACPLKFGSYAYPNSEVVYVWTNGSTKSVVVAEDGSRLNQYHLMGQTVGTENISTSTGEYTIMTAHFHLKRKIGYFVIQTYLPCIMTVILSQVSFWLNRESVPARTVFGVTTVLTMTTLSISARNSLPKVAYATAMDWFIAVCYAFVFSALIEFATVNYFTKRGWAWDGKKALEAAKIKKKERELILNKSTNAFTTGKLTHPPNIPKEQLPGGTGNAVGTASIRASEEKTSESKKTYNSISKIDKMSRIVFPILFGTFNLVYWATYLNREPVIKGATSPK
Sequence of α5β3γ2 GABAA receptor (rat, oocytes) (P18508 39-466): as the sequence (P18508 39-466) above
Sequence of α5β3γ2 GABAA receptor (rat, oocytes) (P63079 26-473 partner): as the sequence (P63079 26-473 partner) above

Compound | activity at 1 µM [1] | activity at 1 µM [2] | activity at 1 µM [3] | activity at 1 µM [4]
C#Cc1ccc2c(c1)C(c1ccccc1F)=N[C@@H](C)c1c(C(=O)OCC)ncn1-2 [SH-053-2'F-S-CH3, (S)-8-ethynyl-6-(2-fluoro-phenyl)-4-methyl-4H-2,5,10b-triaza-benzo[e]azulene-3-carboxylic acid ethyl ester] | 389% |  |  | 
CN1C(=O)CN=C(c2ccccc2)c2cc(Cl)ccc21 [Diazepam] | 342% | 536% | 314% | 752%
